Measured values published in paper PMC11871924 (International Journal of Nanomedicine, 2025).

What was measured:
[1] = biological target: BSA (Bos taurus, UniProt P02769); type: binding, bovine; conditions: 2–10 μM quencher, BSA 2 μM
In short: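 BSA (2 μM) titrated with test compound at 0, 2, 4, 6, 8, 10 μM (0–20 μM for one reagent). Site competition used phenylbutazone, ibuprofen or digitoxin (2 μM final) added before the test compound. Steady-state BSA fluorescence was measured without and with quencher. Kq, Kb and n were calculated from the quenching formulas, taking biomolecule average lifetime as 10−8 s.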

[2] = test system: H22 orthotopic liver tumors; assay: Mouse orthotopic H22 hepatocellular carcinoma model; type: in vivo, BALB/c mice
In short: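 Female BALB/c mice (6–8 weeks) received 106 log-phase H22 cells in matrix gel, injected into an exteriorised liver lobe via abdominal incision. At ~50 mm3 tumours, groups (n=5) received i.v. PBS (100 μL), 100 μL nanoparticles daily for 6 days, or oxaliplatin 5 mg/kg every two days ×3. Growth was imaged by IVIS after i.p. D-luciferin (200 μL, 15 mg/mL) on days 5, 10, 15. Body weight was recorded.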

[3] = test system: VX2 orthotopic liver tumors; assay: Rabbit VX2 orthotopic liver tumor model, DSA-guided arterial infusion, PET/CT; type: in vivo, New Zealand White rabbits; conditions: n=4, mean ± s.d.
In short: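 New Zealand White rabbits (4 months, n=4/group) had 1 mm3 VX2 tumour blocks implanted in the left liver lobe under ultrasound, followed by i.m. penicillin for 3 days and CT sizing. DSA-guided hepatic arterial infusion delivered PBS, oxaliplatin or test nanoparticles (5 mg/kg), doses converted by body surface area. Tumour SUV was measured by PET/CT before and 7 days after infusion.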

Sequence of BSA (P02769 25-607): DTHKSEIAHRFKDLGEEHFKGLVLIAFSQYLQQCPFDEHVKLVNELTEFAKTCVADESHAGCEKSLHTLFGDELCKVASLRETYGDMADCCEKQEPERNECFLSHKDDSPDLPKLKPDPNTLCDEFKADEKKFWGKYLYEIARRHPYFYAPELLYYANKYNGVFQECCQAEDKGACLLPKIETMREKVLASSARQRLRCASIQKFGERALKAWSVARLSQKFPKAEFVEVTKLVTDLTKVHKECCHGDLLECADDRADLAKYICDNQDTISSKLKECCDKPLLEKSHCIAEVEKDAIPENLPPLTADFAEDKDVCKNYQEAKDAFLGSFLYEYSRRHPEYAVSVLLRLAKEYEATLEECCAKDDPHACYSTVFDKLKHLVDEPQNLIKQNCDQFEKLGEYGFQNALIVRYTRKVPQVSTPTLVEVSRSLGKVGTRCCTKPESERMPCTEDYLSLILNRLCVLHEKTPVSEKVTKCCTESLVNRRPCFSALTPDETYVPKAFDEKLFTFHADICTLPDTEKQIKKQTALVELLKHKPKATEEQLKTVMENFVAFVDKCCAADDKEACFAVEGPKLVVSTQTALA

| Molecule | Quenching of BSA Trp-214 fluorescence emission [1] | Body weight of some mice during treatment ([2]; decrease from the initial 20 g, oxaliplatin 5 mg/kg i.v. every two days ×3) [g] | Effect on orthotopic tumors (in vivo imaging) ([2]; mouse orthotopic H22 model, i.v., n=5) | Tumor standardized uptake value (SUV) before treatment [3] |
| --- | --- | --- | --- | --- |
| Ir(ppy)2-diimi dazole [Ir-diim] | could quench | – | – | – |
| O=C1[O][Pt]2([NH][C@@H]3CCCC[C@H]3[NH]2)[O]C1=O [oxaliplatin] | – | 13 | effectively inhibited | 5.44±0.43 |
